Assay outcomes deposited in PubChem BioAssay by Broad Institute.
DENV2 CPE – inhibitors of DENV2 cytopathic effect, primary screen, cell-based, plate reader, single concentration. DENV2-infected cells, cytopathic effect rescue. CPE inhibition, % at 9.99 µM. hit rate 1.7% among 350,000. AID 651640, 2012; in the data active = CPE inhibition above about 20%, passing the limit was not always enough; inconclusive = no clear call, values can overlap the other calls; tested in BHK-21 cells
E-sel inducer – E-selectin induction in HUVECs, primary screen, imaging, HUVEC, immunofluorescence imaging, single point | normalized: neutral wells 0, TNF-alpha wells 100 | activation, % at 7.58 µM | hit rate 0.37% among 260,000 | AID 686992, 2013;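 active = mean E-selectin-positive cell signal at least 10% of the positive control, reached in at least 60% of replicates, without over 20% cell loss; inconclusive = no rule given, readout overlaps actives, possibly toxicity-flagged; inactive = the rest, including those meeting only one limit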
Target sequence (P16581 whole entry, looked up): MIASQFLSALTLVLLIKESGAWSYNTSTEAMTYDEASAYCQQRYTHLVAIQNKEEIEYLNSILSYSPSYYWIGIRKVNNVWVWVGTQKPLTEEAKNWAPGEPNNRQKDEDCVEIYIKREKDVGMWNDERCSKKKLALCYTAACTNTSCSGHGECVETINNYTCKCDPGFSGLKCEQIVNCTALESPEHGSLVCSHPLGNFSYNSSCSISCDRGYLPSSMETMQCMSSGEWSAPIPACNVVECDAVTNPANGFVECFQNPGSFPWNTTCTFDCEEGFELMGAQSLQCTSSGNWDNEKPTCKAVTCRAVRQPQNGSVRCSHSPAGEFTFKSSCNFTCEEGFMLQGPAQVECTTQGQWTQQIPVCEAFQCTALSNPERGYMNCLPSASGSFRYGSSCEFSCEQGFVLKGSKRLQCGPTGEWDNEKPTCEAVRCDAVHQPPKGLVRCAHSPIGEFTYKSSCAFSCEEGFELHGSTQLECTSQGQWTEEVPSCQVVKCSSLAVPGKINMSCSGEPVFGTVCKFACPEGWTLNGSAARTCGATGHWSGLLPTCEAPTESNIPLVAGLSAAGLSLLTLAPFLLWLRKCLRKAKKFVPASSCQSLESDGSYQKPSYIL
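System: HUVEC, human umbilical vein endothelial cells; quantity: 3,000 cells/well; buffer or medium: EGM-2 medium, gelatin-coated wells; dosing: single-point compound dose; detection: immunofluorescence imaging; evaluation: % PE-positive cells; benchmarks: TNF-alpha, DMSO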
rRNA inh HTS – reduced GFP signal of wild-type E. coli, primary screen, bacterial rRNA inhibitor project, GFP/RFP fluorescence, OD600, single point. GFP signal change (wild-type ribosome), % (concentration not given with the values). hit rate 1.6% among 350,000. E. coli WT GFP vs humanized-ribosome RFP mutants, 24 h; active compounds read low; DMSO median 0, no signal -100;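 active = significant combined selectivity score with lowered wild-type GFP, culture density cut under 30%, mutant RFP and density less affected; inactive = any of these conditions unmet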
miR-122 sensor – miR-122 Renilla sensor signal increase in Huh7, primary screen, miR-122 inhibitor project, cell-based, single point, plate reader. activation (reporter increase), % at 12.5 µM. AID 602342, 2012. hit rate 0.3% among 340,000. Huh7 miR-122 Renilla luciferase sensor, 48 h; neutral wells = 0, positive control = 100;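 active = mean replicate activation score at least 90 and every replicate individually at or above 90; inconclusive = only one of the two criteria met; inactive = neither criterion met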;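 also: higher luciferase means less miR-122 activity so hits act as miR-122 inhibitors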
Cneo AK release – Cryptococcus neoformans cell lysis inducers, primary screen, AK release luminescence, single concentration; C. neoformans lysis, adenylate kinase release luminescence, 4 h; normalised: neutral wells 0, clomiphene wells 100; lysis activity, % at 15 µM; hit rate 0.2% among 360,000;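 active = mean lysis activity across replicates of at least 80%, whatever share of replicates individually reach that level; inactive = mean lysis activity below 80%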
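Assay system: log-phase C. neoformans yeast / Quantity: yeast cell density of 5 × 10^6 cells/mL / Medium: fresh YPD growth medium / Compound: single dose / Timing: static 4 h at 37 °C with compound, 1 h detection / Measured by: adenylate kinase release luminescence / Read-out: lysis from increased AK signal / Benchmarks: Clomiphene as positive lysis control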
Hits are given with their value. This is a sample that favours compounds with a hit; in the whole collection about 3.1% have one here.

How did COC(=O)C1=C(C)N(Cc2ccco2)C(=O)N[C@@H]1c1ccccc1 do in these assays?
DENV2 CPE: inactive; E-sel inducer: inactive; rRNA inh HTS: inactive; Cneo AK release: inactive

How did CC(C)[C@H]1CC=CC[C@@H](C)Oc2ccccc2C(=O)N(C)[C@H](C(C)C)C(=O)N1 (mixture of isomers) do in these assays?
rRNA inh HTS: inactive

How did CC(C)NC(=O)Nc1ccc2c(c1)CC(=O)N([C@@H](C)CO)C[C@H](C)[C@@H](CN(C)Cc1ccc(Cl)c(Cl)c1)O2 do in these assays?
DENV2 CPE: inactive; E-sel inducer: inactive; rRNA inh HTS: inactive; miR-122 sensor: inactive; Cneo AK release: inactive

Results for CCCNC(=O)C[C@H]1CC[C@@H]2[C@H](COc3ccc(NC(=O)NC(C)C)cc3C(=O)N2C)O1 ?
E-sel inducer: inactive; rRNA inh HTS: inactive; miR-122 sensor: inactive; Cneo AK release: inactive

How did CCOc1ccccc1C(=O)N1CCN(c2cccc(Cl)c2)CC1 do in these assays?
miR-122 sensor: 139; Cneo AK release: inactive

What do the screens show for `COc1cccc(CN2CC3(CCN(C(=O)Nc4c(C)noc4C)CC3)c3c([nH]c4cc(OC)ccc34)[C@@H]2CO)c1`?
rRNA inh HTS: inactive

Results for Fc1ccc(CN2C3CN(CC(F)(F)F)CC2C3c2ccc(Br)cc2)cc1 (stereo not drawn) ?
rRNA inh HTS: inactive

What do the screens show for `COc1cc(C2C3=C(COC3=O)OC(C)(C)Oc3cc4c(cc32)OCO4)cc(OC)c1OC` (stereo not drawn)?
DENV2 CPE: inactive; E-sel inducer: inactive; rRNA inh HTS: inactive; miR-122 sensor: 114

What do the screens show for `CC(C)Oc1cccc(C(=O)NC(=S)Nc2ccc(N3CCN(C)CC3)cc2)c1`?
DENV2 CPE: inactive; rRNA inh HTS: -17.9; miR-122 sensor: inactive; Cneo AK release: inactive

Results for CC(=O)c1ccc(-c2c(C)cc3oc(=O)cc(-c4ccccc4)c3c2C)cc1 ?
DENV2 CPE: inactive; rRNA inh HTS: -21.8; miR-122 sensor: inactive; Cneo AK release: inactive

Results for COc1ccc2c3c(n(C)c2c1)[C@@H](CO)N(C(=O)Nc1ccc(F)cc1)CC31CN(Cc2cccc(F)c2)C1 ?
rRNA inh HTS: inactive

What do the screens show for `CN(C)CCCNC(=O)[C@H]1[C@H](CO)[C@H]2Cn3c(ccc(-c4cccc(F)c4)c3=O)[C@H]2N1C`?
DENV2 CPE: inactive; E-sel inducer: inactive; rRNA inh HTS: inactive; miR-122 sensor: inactive

Results for CCN(CC)S(=O)(=O)c1cc(NS(=O)(=O)c2c(Cl)cccc2Cl)ccc1C ?
DENV2 CPE: inactive; rRNA inh HTS: inactive

How did CO[C@@H]1CN(C)C(=O)c2ccc(NC(=O)NC(C)C)cc2OC[C@@H](C)N(CC2CC2)C[C@H]1C do in these assays?
DENV2 CPE: inactive; E-sel inducer: inactive; rRNA inh HTS: inactive; miR-122 sensor: inactive; Cneo AK release: inactive

What do the screens show for `COC(=O)c1ccccc1OCCOCCOc1cccc2ccc(C)nc12`?
DENV2 CPE: inactive; E-sel inducer: inactive; rRNA inh HTS: -28; Cneo AK release: inactive

How did C[C@H]1CN([C@@H](C)CO)C(=O)c2cc(-c3ccccc3F)cnc2O[C@H]1CN(C)C(=O)c1cnccn1 do in these assays?
DENV2 CPE: inactive; E-sel inducer: inactive; rRNA inh HTS: inactive; miR-122 sensor: inactive; Cneo AK release: inactive

What do the screens show for `OC(c1nc2ccccc2[nH]1)C(O)c1nc2ccccc2[nH]1` (stereo not drawn)?
DENV2 CPE: inactive; rRNA inh HTS: inactive; miR-122 sensor: inactive; Cneo AK release: inactive

Results for CCCC#Cc1ccc2c(c1)O[C@H](CN(C)C(=O)COC)[C@@H](C)CN([C@H](C)CO)S2(=O)=O ?
DENV2 CPE: 23; E-sel inducer: inactive; rRNA inh HTS: inactive; miR-122 sensor: inactive; Cneo AK release: inactive

How did C[C@H]1CN([C@@H](C)CO)S(=O)(=O)c2ccc(C#CC3CCCC3)cc2O[C@H]1CN(C)C do in these assays?
DENV2 CPE: 32; E-sel inducer: inactive; rRNA inh HTS: inactive; miR-122 sensor: inactive; Cneo AK release: inactive

Results for C[C@@H]1CN([C@H](C)CO)C(=O)c2cc(C#Cc3ccccc3F)cnc2O[C@H]1CN(C)C(=O)C1CCOCC1 ?
DENV2 CPE: 35; E-sel inducer: inactive; rRNA inh HTS: inactive; miR-122 sensor: inactive; Cneo AK release: inactive
